Series [1] concerns Leishmania donovani. Nature of the series: Antileishmanial activity against wild type promastigote stage of Leishmania donovani LV9 infected in mouse macrophages assessed as reduction in parasite viability measured after 48 hrs by Giemsa staining-based assay. In kind it is functional, organism-based. The conditions noted are these: LV9, 48 h.
Series [2] has as its system Leishmania donovani. Description: Antileishmanial activity against sitamaquine-resistant wild type promastigote stage of Leishmania donovani MHOM/ET/67/HU3 infected in mouse macrophages assessed as reduction in parasite viability measured after 48 hrs by Giemsa staining-based assay. In kind it is functional, organism-based. To be noted: MHOM/ET/67/HU3, Macrophage.
Series [3] relates to Leishmania donovani. Description: Antileishmanial activity against amastigotes stage of Leishmania donovani D10 infected in mouse RAW264.7 cells assessed as reduction in cell viability incubated from 24 to 72 hrs by Giemsa staining-based assay. In kind it is functional, organism-based. To be noted: D10, RAW264.7.
The subject of series [4] is Leishmania donovani. Description: Antileishmanial activity against Leishmania donovani promastigotes assessed as reduction in parasite viability in presence of 50 uM iron chelator desferrioxamine measured after 24 hrs by microplate alamar blue assay. In kind it is functional, organism-based. The method, boiled down: (§1)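 L. donovani promastigotes (MHOM/NP/02/BPK282/0cl4, late log/stationary phase) seeded at 10^6 cells/mL in complete HOMEM, preincubated 24 h at 26 °C with desferrioxamine at four nontoxic doses (1:2 dilutions). Compounds added over a range spanning each one's IC50. Viability read by alamarBlue absorbance at 550/630 nm. FIC values plotted as isobolograms. Duplicates.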

In series [5] the test system is Leishmania donovani. Description: Additive antileishmanial activity against Leishmania donovani promastigotes measured after 24 hrs in presence of iron chelator desferrioxamine by microplate alamar blue assay. In kind it is functional, organism-based. The gist of the method:
as §1
For orientation: Resazurin is reduced to fluorescent resorufin, in cell work by metabolically active cells.

The test system of series [6] is Leishmania donovani. Description: Antileishmanial activity against Leishmania donovani promastigotes assessed as reduction in parasite viability in presence of 25 uM iron chelator desferrioxamine measured after 24 hrs by microplate alamar blue assay. In kind it is functional, organism-based. The gist of the method: as §1
Series [7] relates to Leishmania donovani. Nature of the series: Antileishmanial activity against Leishmania donovani promastigotes assessed as reduction in parasite viability in presence of […] iron chelator desferrioxamine measured after 24 hrs by microplate alamar blue assay. In kind it is functional, organism-based. The method, boiled down: as §1
Series [8] has as its system Leishmania donovani. Description: Induction of ROS generation in Leishmania donovani promastigotes assessed as increase in intracellular ROS level at IC50 measured after 24 hrs by H2DCFDA probe based fluorimetry analysis. In kind it is functional, organism-based.
The test system of series [9] is Leishmania donovani. Nature of the series: Antileishmanial activity against Leishmania donovani promastigotes assessed as reduction in parasite viability in presence of 100 uM iron chelator desferrioxamine measured after 24 hrs by microplate alamar blue assay. Type of series: functional, organism-based. The method, boiled down:
as §1

Series [10] has as its system Leishmania donovani. Description: Induction of ROS generation in Leishmania donovani promastigotes assessed as increase in intracellular ROS level at IC50 measured up to 60 mins by H2DCFDA probe based fluorimetry analysis. In kind it is functional, organism-based. The conditions noted are these: time min <=60.
Series [11] in a line: Drug localization in Leishmania donovani MHOM/NP/O2/BPK282/0cl4 promastigote at IC50 […] by TO-PRO-3 dye based confocal microscopy analysis. In kind it is ADME.
Series [12] can be described thus: Drug localization in kinetoplast of Leishmania donovani MHOM/NP/O2/BPK282/0cl4 promastigote at IC50 incubated for 40 to 45 mins by TO-PRO-3 staining based confocal microscopy analysis. Type of series: ADME, subcellular. The conditions noted are these: time 40-45 min.
Series [13] can be described thus: Drug localization in cytoplasm of Leishmania donovani MHOM/NP/O2/BPK282/0cl4 promastigote at IC50 incubated for 40 to 45 mins by TO-PRO-3 dye based confocal microscopy analysis. Type of series: ADME, subcellular. The conditions noted are these: time 40-45 min.
Series [14] is described as follows: Drug localization in nucleus of Leishmania donovani MHOM/NP/O2/BPK282/0cl4 promastigote at IC50 incubated for 40 to 45 mins by TO-PRO-3 staining based confocal microscopy analysis. In kind it is ADME, subcellular. To be noted: time 40-45 min.
Series [15] has as its system Leishmania donovani. Description: Antileishmanial activity against HePC-resistant wild type promastigote stage of Leishmania donovani MHOM/ET/67/HU3 infected in mouse macrophages assessed as reduction in parasite viability measured after 48 hrs by Giemsa staining-based assay. The conditions noted are these: MHOM/ET/67/HU3, Macrophage.
Series [16] relates to Leishmania donovani. Description: Induction of ROS generation in Leishmania donovani promastigotes at 22 uM measured after 24 hrs by H2DCFDA probe based fluorimetry analysis. In kind it is functional, organism-based. The gist of the method: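 Late log/stationary L. donovani promastigotes seeded at 10^6 cells mL–1 in HOMEM with 20% FBS and treated 24 h at 26 °C; untreated cells served as negative control. Cells were washed in PBS (pH 7.4), loaded with 10 μM H2DCFDA and kept 35 min in the dark at 26 °C. DCF fluorescence read at ex 488/em 530 nm over 1–60 min. Three independent experiments, each in triplicate.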

The subject of series [17] is Leishmania donovani. Description: Antileishmanial activity against Leishmania donovani MHOM/MA(BE)/67/ITMAP263 promastigotes infected in primary mouse peritoneal macrophage assessed as reduction in parasite viability measured after 4 days by Giemsa staining-based assay. Type of series: functional, organism-based. The conditions noted are these: MHOM/MA(BE)/67/ITMAP263, Peritoneal macrophage, 96 h.

Calls of active or inactive are those of the source. The rule behind the calls is not given here.

The values that follow come from ChEMBL document CHEMBL4699585, “Evaluation of the Pharmacophoric Role of the O-O Bond in Synthetic Antileishmanial Compounds: Comparison between 1,2-Dioxanes and Tetrahydropyrans” (J Med Chem, 2020).

The term IC50 denotes the midpoint of a concentration-inhibition curve. Turning to `C=CCO[C@@]1(C(F)(F)F)O[C@@H]2C[C@@]3(C)C[C@H]4[C@H](C)CC[C@@H]([C@H]1C)[C@@]24OO3`, the IC50 in series [1] came to 6.3 µM; in [2], 1.6 µM.
Consider `OCCCCCCC1CCOOC2(CCCCCCCCCCC2)OOC1` (configuration not stated), for which, in series [3], the 50% inhibitory concentration (IC50) was found to be 6.7 µM.
On to `COc1ccc(N[C@@]2(C(F)(F)F)O[C@@H]3C[C@@]4(C)C[C@H]5[C@H](C)CC[C@@H]([C@H]2C)[C@@]35OO4)cc1`, for which the 50% inhibitory concentration (IC50) in series [1] was 1.5 µM; in [2], 0.38 µM.
In the case of `CCCCC1(CCCC)CO[C@@](C)(OC)[C@@H](CNCCCn2ccnc2)C1` (racemic), the IC50 was 5.6 µM in series [4], 5.3 µM in series [6], 5.4 µM in [7] and 4.6 µM in series [9]. The outcome in series [5], in series [8] and in [10] was Active.
As to `CCCCC1(CCCC)CO[C@@](C)(OC)[C@@H](CNCCCCNc2c3ccc(Cl)cc3nc3ccc(OC)cc23)C1` (racemic), the Drug uptake result in series [11] is “Active”.
Regarding `CCCCC1(CCCC)C[C@H](CNCCCCNc2ccc([N+](=O)[O-])c3nonc23)[C@](C)(OC)OO1` (racemic), the figures for the Drug uptake entry in series [12], in series [13] and in series [14] were “Active”, “Active” and “Not Active”, respectively.
Turning to `CCCCC1(CCCC)C[C@H](CNCCCn2ccnc2)[C@](C)(OC)OO1` (racemic), the IC50 in series [4] was 9.3 µM; in series [6], 8.9 µM; in [7], 6.6 µM; in [9], 6.5 µM. Further, the outcome in [5], in [8] and in series [10] was Active.
For `CCCCCCCCCCCCCCCCOP(=O)([O-])OCC[N+](C)(C)C` [MILTEFOSINE], the concentration for half-maximal inhibition (IC50) stood at 68.1 µM in [15] and 1.9 µM in [2]. The result in series [16] was Active.
Turning to `NC[C@@H]1O[C@H](O[C@H]2[C@@H](O)[C@H](O[C@@H]3[C@@H](O)[C@H](N)C[C@H](N)[C@H]3O[C@H]3O[C@H](CO)[C@@H](O)[C@H](O)[C@H]3N)O[C@@H]2CO)[C@H](N)[C@@H](O)[C@@H]1O` [PAROMOMYCIN], the half-inhibitory concentration (IC50) in [17] worked out at 19.7 µM.
